This passage reports inhibition and fold change (FC) results from ChEMBL document CHEMBL5653631, “A Potent and Selective ULK1 Inhibitor Suppresses Autophagy and Sensitizes Cancer Cells to Nutrient Stress” (iScience, 2018).

Test [1] has as its target Dual specificity tyrosine-phosphorylation-regulated kinase 1A (Homo sapiens) (UniProt Q13627). The experiment in a line: Inhibition of human recombinant DYRK1A at 15 nM in presence of ATP by radiometric assay relative to control.
Test [2] concerns the target Protein kinase C gamma type (Homo sapiens) (UniProt P05129). In words: Inhibition of human recombinant PKCg at 15 nM in presence of ATP by radiometric assay relative to control.
A further test is filed under the species Homo sapiens. In words: Inhibition of human recombinant ABL at 15 nM related to control ULK1.
In test [3] the target is T1, Serine/threonine-protein kinase 17A (Homo sapiens) (UniProt Q9UEE5).
T1 sequence (whole entry): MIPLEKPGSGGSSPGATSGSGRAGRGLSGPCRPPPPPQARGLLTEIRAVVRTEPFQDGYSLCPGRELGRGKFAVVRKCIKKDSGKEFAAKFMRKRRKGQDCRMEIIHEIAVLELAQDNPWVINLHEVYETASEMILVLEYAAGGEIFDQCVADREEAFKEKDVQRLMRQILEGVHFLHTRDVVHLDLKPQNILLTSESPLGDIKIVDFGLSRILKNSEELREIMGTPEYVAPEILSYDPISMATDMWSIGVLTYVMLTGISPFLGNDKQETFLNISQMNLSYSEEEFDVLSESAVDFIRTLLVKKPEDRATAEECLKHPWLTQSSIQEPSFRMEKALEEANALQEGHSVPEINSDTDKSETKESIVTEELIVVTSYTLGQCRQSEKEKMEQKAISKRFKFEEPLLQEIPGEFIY
In words: Inhibition of human recombinant DRAK1 at 15 nM related to control ULK1.

Test [4] deals with TGF-beta receptor type-2 (Homo sapiens) (UniProt P37173). The experiment in a line: Inhibition of human recombinant TGFbR2 at 15 nM related to control ULK1.
Sequence of TGF-beta receptor type-2 (Homo sapiens) (P37173 whole entry): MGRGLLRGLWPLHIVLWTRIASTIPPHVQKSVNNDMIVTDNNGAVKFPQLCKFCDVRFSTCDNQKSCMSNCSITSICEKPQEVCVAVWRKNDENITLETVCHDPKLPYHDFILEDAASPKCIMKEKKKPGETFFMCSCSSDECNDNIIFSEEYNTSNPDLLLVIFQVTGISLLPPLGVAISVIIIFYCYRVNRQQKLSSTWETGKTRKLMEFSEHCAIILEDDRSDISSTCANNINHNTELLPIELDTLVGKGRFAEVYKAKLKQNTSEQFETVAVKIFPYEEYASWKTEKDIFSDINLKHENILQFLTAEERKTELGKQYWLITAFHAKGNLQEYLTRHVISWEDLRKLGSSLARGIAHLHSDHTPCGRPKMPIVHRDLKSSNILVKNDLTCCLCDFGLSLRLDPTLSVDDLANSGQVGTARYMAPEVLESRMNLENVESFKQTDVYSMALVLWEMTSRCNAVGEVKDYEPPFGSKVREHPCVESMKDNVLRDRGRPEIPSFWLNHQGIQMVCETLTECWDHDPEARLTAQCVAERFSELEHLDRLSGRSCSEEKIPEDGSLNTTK
Test [5] addresses T2, Activin receptor type-1B (Homo sapiens) (UniProt P36896).
T2 sequence (whole entry): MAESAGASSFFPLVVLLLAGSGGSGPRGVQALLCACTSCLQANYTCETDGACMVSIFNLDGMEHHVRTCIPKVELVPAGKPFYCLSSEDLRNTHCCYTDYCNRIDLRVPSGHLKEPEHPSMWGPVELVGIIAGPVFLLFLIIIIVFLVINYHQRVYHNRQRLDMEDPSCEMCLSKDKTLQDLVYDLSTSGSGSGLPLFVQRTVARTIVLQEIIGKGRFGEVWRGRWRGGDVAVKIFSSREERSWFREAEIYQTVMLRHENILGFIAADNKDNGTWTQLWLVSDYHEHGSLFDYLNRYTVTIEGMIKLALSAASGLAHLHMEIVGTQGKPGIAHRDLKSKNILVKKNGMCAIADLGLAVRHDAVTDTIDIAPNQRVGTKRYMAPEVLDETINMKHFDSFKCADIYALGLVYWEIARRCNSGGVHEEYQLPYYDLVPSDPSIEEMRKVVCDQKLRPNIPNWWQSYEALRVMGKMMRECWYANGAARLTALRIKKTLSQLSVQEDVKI
The experiment in a line: Inhibition of human recombinant ALK4 at 40 nM in presence of ATP by radiometric assay relative to control. Put shortly: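 Panel of 327 recombinant human kinases, each assayed in vitro by radiometric activity assay in duplicate at a single inhibitor concentration per compound, chosen with reference to its ULK1 inhibition. Activity remaining was expressed as percent of vehicle control, and percent inhibition was calculated as 100 minus percent activity remaining.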

The target of test [6] is DNA-PK/Ku70/Ku85 (Homo sapiens) (UniProt P78527+P12956+P13010). The experiment in a line: Inhibition of human recombinant DNAPK at 40 nM in presence of ATP by radiometric assay relative to control. Type of test: protein-complex assay.
Test [7] deals with Tyrosine-protein kinase BTK (Homo sapiens) (UniProt Q06187). The experiment in a line: Inhibition of human recombinant BTK at 40 nM related to control ULK1.
Sequence of Tyrosine-protein kinase BTK (Homo sapiens) (Q06187 whole entry): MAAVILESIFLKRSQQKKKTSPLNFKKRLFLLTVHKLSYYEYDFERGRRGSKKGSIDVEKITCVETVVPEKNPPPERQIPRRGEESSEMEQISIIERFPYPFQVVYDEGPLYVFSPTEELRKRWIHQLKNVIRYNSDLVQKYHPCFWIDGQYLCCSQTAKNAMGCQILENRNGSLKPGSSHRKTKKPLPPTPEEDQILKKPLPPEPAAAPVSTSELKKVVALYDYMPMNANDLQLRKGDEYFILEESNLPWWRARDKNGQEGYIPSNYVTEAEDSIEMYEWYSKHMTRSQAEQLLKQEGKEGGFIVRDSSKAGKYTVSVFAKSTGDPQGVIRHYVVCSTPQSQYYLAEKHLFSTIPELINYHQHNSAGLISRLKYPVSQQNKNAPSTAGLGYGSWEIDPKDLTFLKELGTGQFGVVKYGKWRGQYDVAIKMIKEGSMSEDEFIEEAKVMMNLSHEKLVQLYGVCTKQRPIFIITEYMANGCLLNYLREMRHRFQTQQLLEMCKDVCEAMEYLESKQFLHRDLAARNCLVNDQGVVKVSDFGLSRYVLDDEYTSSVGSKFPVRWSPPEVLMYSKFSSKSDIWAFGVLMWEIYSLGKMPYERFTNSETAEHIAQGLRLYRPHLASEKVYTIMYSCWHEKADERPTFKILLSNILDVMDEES
Test [8] concerns the target Ribosomal protein S6 kinase alpha-6 (Homo sapiens) (UniProt Q9UK32). In words: Inhibition of human recombinant RSK4 at 40 nM related to control ULK1.
In test [9] the target is Tyrosine-protein kinase Fyn (Homo sapiens) (UniProt P06241). The experiment in a line: Inhibition of human recombinant FYN at 500 nM in presence of ATP by radiometric assay relative to control.
Sequence of Tyrosine-protein kinase Fyn (Homo sapiens) (P06241 2-537 limits assumed): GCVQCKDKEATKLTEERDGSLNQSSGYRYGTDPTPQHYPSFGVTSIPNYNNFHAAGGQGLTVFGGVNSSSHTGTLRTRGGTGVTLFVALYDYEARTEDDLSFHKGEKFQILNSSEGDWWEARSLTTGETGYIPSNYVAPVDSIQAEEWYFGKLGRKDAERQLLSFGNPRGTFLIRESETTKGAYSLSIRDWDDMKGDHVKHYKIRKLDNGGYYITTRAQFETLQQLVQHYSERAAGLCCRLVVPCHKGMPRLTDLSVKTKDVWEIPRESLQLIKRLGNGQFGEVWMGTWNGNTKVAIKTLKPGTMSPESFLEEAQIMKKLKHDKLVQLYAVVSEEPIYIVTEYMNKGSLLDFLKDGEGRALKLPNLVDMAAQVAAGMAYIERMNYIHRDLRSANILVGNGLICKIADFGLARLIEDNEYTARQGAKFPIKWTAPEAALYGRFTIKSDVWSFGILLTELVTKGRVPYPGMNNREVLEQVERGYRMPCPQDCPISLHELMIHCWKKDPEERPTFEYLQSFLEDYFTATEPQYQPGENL
Test [10] deals with T3, Muscle, skeletal receptor tyrosine-protein kinase (Homo sapiens) (UniProt O15146).
T3 sequence (whole entry): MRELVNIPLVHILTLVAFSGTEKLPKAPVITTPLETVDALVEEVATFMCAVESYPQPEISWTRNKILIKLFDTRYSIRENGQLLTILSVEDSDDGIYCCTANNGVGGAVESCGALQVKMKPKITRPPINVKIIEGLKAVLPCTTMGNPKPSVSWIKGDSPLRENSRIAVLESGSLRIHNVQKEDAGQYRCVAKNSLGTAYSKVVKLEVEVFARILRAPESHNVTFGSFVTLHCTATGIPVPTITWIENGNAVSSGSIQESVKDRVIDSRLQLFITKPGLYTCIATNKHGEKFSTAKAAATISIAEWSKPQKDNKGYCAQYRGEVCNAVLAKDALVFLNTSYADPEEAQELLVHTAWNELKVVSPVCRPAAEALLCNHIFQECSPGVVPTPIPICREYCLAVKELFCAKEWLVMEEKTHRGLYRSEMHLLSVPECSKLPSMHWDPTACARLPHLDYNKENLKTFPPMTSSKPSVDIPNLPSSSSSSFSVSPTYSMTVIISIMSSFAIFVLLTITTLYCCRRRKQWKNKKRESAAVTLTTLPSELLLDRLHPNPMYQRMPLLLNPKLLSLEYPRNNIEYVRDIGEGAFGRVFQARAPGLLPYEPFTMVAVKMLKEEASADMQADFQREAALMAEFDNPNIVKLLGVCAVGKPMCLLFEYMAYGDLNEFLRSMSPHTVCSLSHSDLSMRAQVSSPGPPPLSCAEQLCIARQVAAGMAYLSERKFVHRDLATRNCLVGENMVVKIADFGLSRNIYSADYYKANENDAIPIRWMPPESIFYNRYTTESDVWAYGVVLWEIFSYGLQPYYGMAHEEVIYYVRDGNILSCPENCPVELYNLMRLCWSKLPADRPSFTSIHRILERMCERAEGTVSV
The experiment in a line: Inhibition of human recombinant MUSK at 500 nM in presence of ATP by radiometric assay relative to control.

The target in test [11] is Ephrin type-A receptor 2 (Homo sapiens) (UniProt P29317). The experiment in a line: Inhibition of human recombinant EphA2 at 500 nM related to control ULK1.
Sequence of Ephrin type-A receptor 2 (Homo sapiens) (P29317 whole entry): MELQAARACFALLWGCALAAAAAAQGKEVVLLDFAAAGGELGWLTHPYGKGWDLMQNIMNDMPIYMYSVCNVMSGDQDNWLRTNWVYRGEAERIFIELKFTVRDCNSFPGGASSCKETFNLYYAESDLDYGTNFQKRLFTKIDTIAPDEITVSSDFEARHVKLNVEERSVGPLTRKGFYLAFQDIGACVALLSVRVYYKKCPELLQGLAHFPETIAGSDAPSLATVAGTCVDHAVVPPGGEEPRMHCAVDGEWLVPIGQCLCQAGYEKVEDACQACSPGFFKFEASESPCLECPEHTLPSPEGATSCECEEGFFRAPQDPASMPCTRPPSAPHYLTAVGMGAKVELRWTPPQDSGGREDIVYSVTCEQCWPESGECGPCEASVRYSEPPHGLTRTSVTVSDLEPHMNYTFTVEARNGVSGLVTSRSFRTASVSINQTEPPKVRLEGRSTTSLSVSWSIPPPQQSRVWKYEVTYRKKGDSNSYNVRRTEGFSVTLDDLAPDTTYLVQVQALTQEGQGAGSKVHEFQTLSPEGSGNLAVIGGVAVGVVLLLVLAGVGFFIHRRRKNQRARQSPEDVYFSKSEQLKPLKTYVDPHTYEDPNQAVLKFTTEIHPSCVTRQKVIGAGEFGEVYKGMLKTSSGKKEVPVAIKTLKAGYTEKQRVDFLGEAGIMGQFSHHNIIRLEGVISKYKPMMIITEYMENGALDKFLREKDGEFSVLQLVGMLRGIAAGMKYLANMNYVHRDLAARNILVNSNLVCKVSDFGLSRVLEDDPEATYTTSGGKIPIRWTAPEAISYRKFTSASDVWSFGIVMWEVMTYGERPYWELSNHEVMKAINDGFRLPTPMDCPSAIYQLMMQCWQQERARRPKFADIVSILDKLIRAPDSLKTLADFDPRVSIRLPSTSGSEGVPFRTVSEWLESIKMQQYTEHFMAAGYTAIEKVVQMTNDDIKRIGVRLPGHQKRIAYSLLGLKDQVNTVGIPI
The target of test [12] is Protein kinase C eta type (Homo sapiens) (UniProt P24723). The experiment in a line: Inhibition of human recombinant PKCH at 500 nM related to control ULK1.
Sequence of Protein kinase C eta type (Homo sapiens) (P24723 whole entry): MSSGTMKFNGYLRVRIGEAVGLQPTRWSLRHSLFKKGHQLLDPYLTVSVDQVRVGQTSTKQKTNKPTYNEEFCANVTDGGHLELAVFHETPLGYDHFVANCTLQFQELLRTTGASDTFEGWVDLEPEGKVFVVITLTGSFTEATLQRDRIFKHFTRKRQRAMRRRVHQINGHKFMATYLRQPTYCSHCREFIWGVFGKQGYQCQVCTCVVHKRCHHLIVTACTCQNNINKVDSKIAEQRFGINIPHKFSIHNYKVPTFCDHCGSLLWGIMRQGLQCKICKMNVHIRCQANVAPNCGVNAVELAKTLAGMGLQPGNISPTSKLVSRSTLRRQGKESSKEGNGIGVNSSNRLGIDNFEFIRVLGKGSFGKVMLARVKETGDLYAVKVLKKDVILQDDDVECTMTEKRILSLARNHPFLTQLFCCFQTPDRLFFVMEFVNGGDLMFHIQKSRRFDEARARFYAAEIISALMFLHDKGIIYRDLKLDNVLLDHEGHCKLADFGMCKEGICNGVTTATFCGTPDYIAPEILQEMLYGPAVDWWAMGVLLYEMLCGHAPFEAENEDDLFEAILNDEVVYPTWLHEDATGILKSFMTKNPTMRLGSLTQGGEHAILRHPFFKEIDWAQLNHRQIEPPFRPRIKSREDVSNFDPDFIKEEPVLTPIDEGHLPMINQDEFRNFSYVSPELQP

SMILES strings stand for the structures.

Sequence of Ribosomal protein S6 kinase alpha-6 (Homo sapiens) (Q9UK32 whole entry): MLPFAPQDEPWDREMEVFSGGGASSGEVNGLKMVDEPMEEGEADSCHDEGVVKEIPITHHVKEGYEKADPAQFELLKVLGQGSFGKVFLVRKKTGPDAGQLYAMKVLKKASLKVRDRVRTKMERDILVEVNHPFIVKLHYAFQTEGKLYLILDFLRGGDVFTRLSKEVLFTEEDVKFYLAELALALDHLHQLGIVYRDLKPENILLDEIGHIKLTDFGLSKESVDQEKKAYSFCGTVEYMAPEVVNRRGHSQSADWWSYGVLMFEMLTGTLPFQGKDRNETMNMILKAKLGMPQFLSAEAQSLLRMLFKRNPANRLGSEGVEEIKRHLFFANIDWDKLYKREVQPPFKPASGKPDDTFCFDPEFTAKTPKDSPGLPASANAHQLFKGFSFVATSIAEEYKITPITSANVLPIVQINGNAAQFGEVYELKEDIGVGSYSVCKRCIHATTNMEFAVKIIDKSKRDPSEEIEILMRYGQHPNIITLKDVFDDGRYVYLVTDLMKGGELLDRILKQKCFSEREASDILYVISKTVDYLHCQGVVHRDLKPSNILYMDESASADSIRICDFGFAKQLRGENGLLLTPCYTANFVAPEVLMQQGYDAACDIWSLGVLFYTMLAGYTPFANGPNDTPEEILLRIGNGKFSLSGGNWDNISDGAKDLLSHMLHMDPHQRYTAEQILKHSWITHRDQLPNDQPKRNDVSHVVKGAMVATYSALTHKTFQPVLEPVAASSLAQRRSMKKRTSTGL

As to `CC(C)[C@H](NC(=O)c1cc(-c2cnn3cc(-c4ccc(OCCN5CCCCC5)cc4)cnc23)cs1)C(F)(F)F`, the inhibition in test [1] is 73%; in test [2], 0%. Moreover, the results for the fold change (FC) (in the test filed under Homo sapiens; in test [3]; in test [4]) were 0.93, 0.81 and 0.48, respectively.

On to `O=C(N[C@@H](C1CC1)C(F)(F)F)c1cc(-c2cnn3cc(-c4ccc(F)cc4)cnc23)cs1`, for which the inhibition in test [5] turned out to be 0%; in test [6], 9%. Besides, the fold change (FC) in [7] and in [8] was 0 each time.

In the case of `CNC(=O)c1ccccc1Oc1nc(Nc2cc(OC)c(OC)c(OC)c2)ncc1Br`, the inhibition in test [9] worked out at 19%; in [10] it was 34%. Besides, the results for the fold change (FC) in test [11] and in [12] were 0.03 and 0.09, respectively.
